These results are taken from PMC5421726 (Clinical and Translational Science, 2017).

Data set [1] deals with HbA1c. Nature of the data set: PK/PD model relating tPDE4i to HbA1c in db/db mice. It is filed as in vivo. The method, boiled down:
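Once-daily dosing of db/db mice for 28 days: test compound at 1, 3 or 10 mg/kg/day, reference PDE4 inhibitor at 0.3, 1 or 3 mg/kg/day, its N-oxide metabolite at 3 mg/kg/day, vehicle 4% methocel. HbA1c read on days -1, 14 and 28. Emax model links HbA1c rise over time to individual tPDE4i. Fit by nonlinear mixed-effects modelling with FOCE-interaction; checked by visual predictive check (200 simulations).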

A short description of data set [2]: Unbound fraction in mouse plasma in vitro. Format: in vitro ADME.
The subject of data set [3] is PDE4. Kind of data set: Total PDE4 inhibition. Format: in vivo. The settings on record: db/db mice, geometric mean; for Complete tPDE4i: roflumilast + roflumilast N-oxide.
The subject of data set [4] is diabetic mouse model. The note with it: cited from earlier work.
Data set [5] deals with HbA1c. The settings on record: clinical setting; cited from earlier work.
The nature of data set [6]: Population pharmacokinetic analysis in db/db mice. It is filed as in vivo. The settings on record: after roflumilast-N-oxide dosing.
Where [7] appears, read: roflumilast N-oxide 3 mg/kg/day.

Each structure is given as a SMILES string.

Consider `O=C(Nc1c(Cl)c[n+]([O-])cc1Cl)c1ccc(OC(F)F)c(OCC2CC2)c1` [roflumilast(‐N‐oxide)], for which the “PDE50 (tPDE4i leading to half-maximum effect on HbA1c)” value in data set [1] (final PK/PD model estimate, 28 days) was 27.1.
By fraction unbound is commonly meant free concentration divided by total concentration. The low end stands for extensive binding, the high end for weak binding. Consider `O=C(Nc1c(Cl)cncc1Cl)c1ccc(OC(F)F)c(OCC2CC2)c1` [roflumilast], for which the fraction unbound in data set [2] worked out at 0.037. In data set [3] (roflumilast 0.3 mg/kg/day), the tPDE4irof is reported as 0.744, the tPDE4irofNO turned out to be 0.731 and the “Complete tPDE4i” value was 1.49. Also, in data set [3] (roflumilast 1 mg/kg/day), the tPDE4irof worked out at 2.23 and the tPDE4irofNO was 2.31. In addition, in data set [3] (roflumilast 3 mg/kg/day), the tPDE4irof is given as 6.56, the tPDE4irofNO is 7.18 and the “Complete tPDE4i” value was determined as 13.8. The “Dose required to reach half-maximum effect on HbA1c” value in data set [1] (calculated from PDE50) is on record as 5.9 mg/kg. Further, the Antidiabetic efficacy result in data set [4] was “significant antidiabetic efficacy”. In addition, the HbA1c levels result in data set [5] is “significantly reduced”.
Regarding `O=C(Nc1c(Cl)c[n+]([O-])cc1Cl)c1ccc(OC(F)F)c(OCC2CC2)c1` [roflumilast‐N‐oxide], in data set [3] (setting [7]), the tPDE4irof stood at 0.375, the tPDE4irofNO was 22.1 and the “Complete tPDE4i” value worked out at 22.5. In data set [6], the “Exposure of roflumilast relative to roflumilast-N-oxide” value is given as 2.6 % of roflumilast‐N‐oxide. Further, in data set [6] (two-compartment model), the Apparent roflumilast clearance was 41.8 L/h and the “Apparent roflumilast-N-oxide clearance” value amounted to 1.09 L/h.
